Measured values as given in ChEMBL document CHEMBL4627393, “Discovery of Potent, Selective, and State-Dependent NaV1.7 Inhibitors with Robust Oral Efficacy in Pain Models: Structure-Activity Relationship and Optimization of Chroman and Indane Aryl Sulfonamides” (J Med Chem, 2020).

Experiments:
[1] = Cmax in Sprague-Dawley rat at 1 mg/kg, iv measured upto 24 hrs by LC/MS-MS analysis; format: ADME, organism-based; design: dose 1 mg/kg, route intravenous; details: in vivo
[2] = Cmax in Beagle dog at 1 mg/kg, iv administered as infusion for 15 mins by LC/MS-MS analysis; format: ADME, organism-based, Canis lupus familiaris; design: dose 1 mg/kg, route intravenous; details: in vivo
[3] = Lipophilicity, log D of the compound; format: physicochemical; details: octanol/water
[4] = Metabolic stability in mouse liver microsomes assessed as metabolic rate at 1 uM preincubated for 5 mins followed by NADPH addition and measured up to 30 mins by LC/MS-MS analysis; format: ADME, Microsome; details: 0.5 h
[5] = Metabolic stability in rat liver microsomes assessed as metabolic rate at 1 uM preincubated for 5 mins followed by NADPH addition and measured up to 30 mins by LC/MS-MS analysis; format: ADME, Microsome; details: 0.5 h
[6] = Metabolic stability in human liver microsomes assessed as metabolic rate at 1 uM preincubated for 5 mins followed by NADPH addition and measured up to 30 mins by LC/MS-MS analysis; format: ADME, Microsome; details: 0.5 h
[7] = Cmax in BALB/c mouse at 1 mg/kg, iv measured upto 24 hrs by LC/MS-MS analysis; format: ADME, organism-based; design: dose 1 mg/kg, route intravenous; details: in vivo
[8] = AUClast in BALB/c mouse at 1 mg/kg, iv measured upto 24 hrs by LC/MS-MS analysis; format: ADME, organism-based; design: time < 24 hr, dose 1 mg/kg, route intravenous; details: in vivo
[9] = Half life in BALB/c mouse at 1 mg/kg, iv measured upto 24 hrs by LC/MS-MS analysis; format: ADME, organism-based; details: in vivo
[10] = Clearance in BALB/c mouse at 1 mg/kg, iv measured upto 24 hrs by LC/MS-MS analysis; format: ADME, organism-based; details: in vivo
[11] = Volume of distribution at steady state in BALB/c mouse at 1 mg/kg, iv measured upto 24 hrs by LC/MS-MS analysis; format: ADME, organism-based; details: in vivo, read-out: Vdss
Outline: (§1)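 Pharmacokinetics were run with an IV dose of 1 mg/kg and a PO dose of 10 mg/kg. Parameters reported were AUClast, Cmax, CL, T1/2, Vss and %F.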

[12] = Cmax in BALB/c mouse at 10 mg/kg, po measured upto 24 hrs by LC/MS-MS analysis; format: ADME, organism-based; design: dose 10 mg/kg, route oral; details: in vivo
[13] = AUClast in BALB/c mouse at 10 mg/kg, po measured upto 24 hrs by LC/MS-MS analysis; format: ADME, organism-based; design: dose 10 mg/kg, time < 24 hr, route oral; details: in vivo
[14] = Oral bioavailability in BALB/c mouse at 10 mg/kg measured upto 24 hrs by LC/MS-MS analysis; format: ADME, organism-based; details: in vivo; outline: as §1
[15] = Metabolic stability in dog liver microsomes assessed as metabolic rate at 1 uM preincubated for 5 mins followed by NADPH addition and measured up to 30 mins by LC/MS-MS analysis; format: ADME, Canis lupus familiaris, Microsome; details: 0.5 h
[16] = Metabolic stability in monkey liver microsomes assessed as metabolic rate at 1 uM preincubated for 5 mins followed by NADPH addition and measured up to 30 mins by LC/MS-MS analysis; format: ADME, Macaca mulatta, Microsome; details: rhesus monkey, 0.5 h
[17] = Apparent permeability across apical to basolateral side in human Caco2 cells; format: ADME, cell-based; details: Caco-2
[18] = Apparent permeability across basolateral to apical side in human Caco2 cells; format: ADME, cell-based; details: Caco-2
[19] = AUClast in Sprague-Dawley rat at 1 mg/kg, iv measured upto 24 hrs by LC/MS-MS analysis; format: ADME, organism-based; design: dose 1 mg/kg, time < 24 hr, route intravenous; details: in vivo
[20] = Half life in Sprague-Dawley rat at 1 mg/kg, iv measured upto 24 hrs by LC/MS-MS analysis; format: ADME, organism-based; details: in vivo
[21] = Clearance in Sprague-Dawley rat at 1 mg/kg, iv measured upto 24 hrs by LC/MS-MS analysis; format: ADME, organism-based; details: in vivo
[22] = Volume of distribution at steady state in Sprague-Dawley rat at 1 mg/kg, iv measured upto 24 hrs by LC/MS-MS analysis; format: ADME, organism-based; details: in vivo, read-out: Vdss
[23] = Cmax in Sprague-Dawley rat at 10 mg/kg, po measured upto 24 hrs by LC/MS-MS analysis; format: ADME, organism-based; design: dose 10 mg/kg, route oral; details: in vivo
[24] = AUClast in Sprague-Dawley rat at 10 mg/kg, po measured upto 24 hrs by LC/MS-MS analysis; format: ADME, organism-based; design: time < 24 hr, dose 10 mg/kg, route oral; details: in vivo
[25] = Oral bioavailability in Sprague-Dawley rat at 10 mg/kg measured upto 24 hrs by LC/MS-MS analysis; format: ADME, organism-based; details: in vivo; outline: as §1
[26] = AUClast in Beagle dog at 1 mg/kg, iv administered as infusion for 15 mins by LC/MS-MS analysis; format: ADME, organism-based, Canis lupus familiaris; design: dose 1 mg/kg, time 0 - last, route intravenous; details: in vivo
[27] = Half life in Beagle dog at 1 mg/kg, iv administered as infusion for 15 mins by LC/MS-MS analysis; format: ADME, organism-based, Canis lupus familiaris; details: in vivo
[28] = Clearance in Beagle dog at 1 mg/kg, iv administered as infusion for 15 mins by LC/MS-MS analysis; format: ADME, organism-based, Canis lupus familiaris; details: in vivo
[29] = Volume of distribution at steady state in Beagle dog at 1 mg/kg, iv administered as infusion for 15 mins by LC/MS-MS analysis; format: ADME, organism-based, Canis lupus familiaris; details: in vivo, read-out: Vdss; outline: as §1
[30] = Cmax in Beagle dog at 1 mg/kg, iv administered as infusion for 15 mins followed by compound washout and subsequent compound dosing at 5 mg/kg, po measured up to 24 hrs by LC/MS-MS analysis; format: ADME, organism-based, Canis lupus familiaris; details: in vivo
[31] = AUClast in Beagle dog at 1 mg/kg, iv administered as infusion for 15 mins followed by compound washout and subsequent compound dosing at 5 mg/kg, po measured up to 24 hrs by LC/MS-MS analysis; format: ADME, organism-based, Canis lupus familiaris; details: in vivo
[32] = Bioavailability in Beagle dog at 1 mg/kg, iv administered as infusion for 15 mins followed by compound washout and subsequent compound dosing at 5 mg/kg, po measured up to 24 hrs by LC/MS-MS analysis; format: ADME, organism-based, Canis lupus familiaris; details: in vivo
[33] = Unbound drug concentration in plasma of formalin-induced C57BL/6 mouse model of nociceptive pain at 3 mg/kg, po administered 30 mins before formalin stimulation and measured after 40 mins; format: ADME, organism-based; details: in vivo
Outline: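 Mice were dosed orally at 3 mg/kg 30 min before formalin challenge. Nociceptive behaviour was scored at 0–5 min (phase I) and 10–40 min (phase II). Plasma was collected at the end of the study, and the unbound drug concentration was determined.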

[34] = Drug concentration in brain of formalin-induced C57BL/6 mouse model of nociceptive pain at 30 mg/kg, po administered 30 mins before formalin stimulation and measured after 40 mins

Compound	Cmax [1] [µM]	Cmax [2] [µM]	logD [3]	Drug metabolism [4] [nmol/min/mg]	Drug metabolism [5] [nmol/min/mg]	Drug metabolism [6] [nmol/min/mg]	Cmax [7] [µM]	AUC(0-t) at 24 h [8] [µM·h]	half-life [9] [h]	Vd [11] [L/kg]	Cmax [12] [µM]	AUC(0-t) at 24 h [13] [µM·h]	bioavailability [14] [%]	Drug metabolism [15] [nmol/min/mg]	Drug metabolism [16] [nmol/min/mg]	AUC(0-t) at 24 h [19] [µM·h]	half-life [20] [h]	Vd [22] [L/kg]	Cmax [23] [µM]	AUC(0-t) at 24 h [24] [µM·h]	further results
O=S(=O)(Nc1ncccn1)c1ccc2c(c1)OCC[C@@H]2c1ccc(C(F)(F)F)cc1-c1ccc(F)nc1	1.7	5.7	2.8	0	0	0	2	12	3.2	0.8	17	171	> 100	0.03	0.01	15	9.8	1.2	6.6	111	clearance [10]: 2.6 mL/min/kg; Papp [17]: 41.8 ×10⁻⁶ cm/s; Papp [18]: 33.4 ×10⁻⁶ cm/s; clearance [21]: 2 mL/min/kg; bioavailability [25]: 74%; AUC(0-t) at 0.25 h [26]: 70 µM·h; half-life [27]: 24 h; clearance [28]: 0.3 mL/min/kg; Vd [29]: 0.5 L/kg; Cmax [30]: 14 µM; AUC(0-t) [31]: 218 µM·h; bioavailability [32]: 78%
Cn1nccc1-c1cc(C(F)(F)F)ccc1[C@H]1CCOc2cc(S(=O)(=O)Nc3ncccn3)ccc21	2.2	6.9	3.7	0	0.01	0	2	12	4.2	0.9	15	107	89	0.01	0.02	11	4.2	0.9	13	114	clearance [10]: 2.7 mL/min/kg; Papp A→B [17]: 28 ×10⁻⁶ cm/s; Papp B→A [18]: 26.8 ×10⁻⁶ cm/s; clearance [21]: 3 mL/min/kg; bioavailability [25]: 100%; AUC(0-t) at 0.25 h [26]: 59 µM·h; half-life [27]: 7.8 h; clearance [28]: 0.5 mL/min/kg; Vd [29]: 0.3 L/kg; Cmax [30]: 10 µM; AUC(0-t) [31]: 117 µM·h; bioavailability [32]: 40%; Cp(f) [33]: 0.728 µM
Cc1ccc(-c2cc(C(F)(F)F)ccc2[C@H]2CCOc3cc(S(=O)(=O)Nc4ncccn4)ccc32)cn1	2.6	6.5	2.3	0.04	0.02	0	3	7.6	1.5	0.6	18	63	83	0.02	0.02	5.5	1.9	0.8	19	112	Papp A→B [17]: 39.5 ×10⁻⁶ cm/s; Papp B→A [18]: 36.8 ×10⁻⁶ cm/s; bioavailability [25]: > 100%; AUC(0-t) at 0.25 h [26]: 19 µM·h; half-life [27]: 2.5 h; Vd [29]: 0.4 L/kg; Cmax [30]: 8.5 µM; AUC(0-t) [31]: 50 µM·h; bioavailability [32]: 51%; brain concentration at 40 min [34]: < 1 µM
O=S(=O)(Nc1ncccn1)c1ccc2c(c1)OCC[C@@H]2c1ccc(C(F)(F)F)cc1N1CCOCC1	2.1	4.9	2.7	0.16	0.02	0.02	2	12	4.3	0.81	9.6	62	50	0.02	0.03	5.9	2.8	1.2	2.1	19	clearance [10]: 2.5 mL/min/kg; Papp A→B [17]: 37.6 ×10⁻⁶ cm/s; Papp B→A [18]: 25.4 ×10⁻⁶ cm/s; clearance [21]: 5.1 mL/min/kg; bioavailability [25]: 31%; AUC(0-t) at 0.25 h [26]: 48 µM·h; half-life [27]: 11 h; clearance [28]: 0.5 mL/min/kg; Vd [29]: 0.5 L/kg; brain concentration at 40 min [34]: < 1 µM
